Legend:
A549 = assay: Antiproliferative activity against human A549 cells after 72 hrs by resazurin dye based fluorescence assay; type: functional, cell-based; settings: A549, 72 h
MDA-MB-231 [1] = assay: Antiproliferative activity against human MDA-MB-231 cells after 72 hrs by resazurin dye based fluorescence assay; type: functional, cell-based; settings: MDA-MB-231, 72 h
HeLa [2] = assay: Antiproliferative activity against human HeLa cells after 72 hrs by resazurin dye based fluorescence assay; type: functional, cell-based
[3] = Drug level in human MDA-MB-231 cells treated with (E)-3-(3-(N-phenylsulfamoyl)phenyl)-N-(4-(4,4,5,5-tetramethyl-1,3,2-dioxaborolan-2-yl)benzyloxy)acrylamide measured after 1 to 6 days by UHPLC-MS/MS analysis; type: ADME, cell-based
Procedure, shortened: (§1)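 MDA-MB-231 or HeLa cells were incubated with the pinacol boronate prodrug, and culture medium was sampled daily from day 1 to day 6. The prodrug, boronic acid forms and belinostat were separated, identified and quantified by HPLC coupled to an Orbitrap mass spectrometer. Results are in ng/mL as mean ± SEM of triplicate experiments.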

[4] = Drug level in human HeLa cells treated with (E)-3-(3-(N-phenylsulfamoyl)phenyl)-N-(4-(4,4,5,5-tetramethyl-1,3,2-dioxaborolan-2-yl)benzyloxy)acrylamide measured after 1 to 6 days by UHPLC-MS/MS analysis; type: ADME, cell-based; procedure, shortened: as §1
MCF7 [5] = assay: Antitumor activity against human MCF7 cells implanted in ovariectomized nu/nu mouse assessed as tumor weight at 10 mg/kg, sc administered once daily for 22 days measured post last dose (reference value: 743 +/- 142 mg); type: functional
MCF7 [6] = assay: Antitumor activity against human MCF7 cells implanted in ovariectomized nu/nu mouse assessed as tumor volume at 10 mg/kg, sc administered once daily for 22 days measured post last dose (reference value: 869 +/- 173 mm3); type: functional
Mus musculus = assay: Toxicity in ovariectomized nu/nu mouse implanted with human MCF7 cells assessed as effect on body weight at 10 mg/kg, sc administered once daily for 22 days; type: organism-based; settings: in vivo, 528 h
Procedure, shortened: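 MCF-7 xenograft in mice, dosed 10 mg/kg/day by subcutaneous injection alongside a vehicle group. Treatment ran 22 days. Body weights were compared with the vehicle group, and tumour volume was measured over the same period. At the end, mice were sacrificed and tumours removed.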

[7] = Drug uptake in tumor of ovariectomized nu/nu mouse implanted with human MCF7 cells at 10 mg/kg, sc administered once daily for 22 days measured post last dose by HPLC-MS/MS analysis; type: ADME, organism-based, Neoplasm; settings: female, read-out: Drug uptake
Procedure, shortened: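 After 22 days of 10 mg/kg/day subcutaneous dosing in MCF-7 xenograft mice, animals were sacrificed. Tumours were excised, homogenized and extracted, then analysed by HPLC–MS/MS for belinostat and the free boronic acid. Results are expressed as ng/g tissue.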

MCF-10A = assay: Cytotoxicity against human MCF10A cells assessed as reduction in cell proliferation at 10 uM after 72 hrs by resazurin dye based fluorescence assay
MCF7 [8] = assay: Antitumor activity against human MCF7 cells implanted in ovariectomized nu/nu mouse assessed as tumor volume at 10 mg/kg, sc administered once daily for 22 days measured post last dose relative to control; type: functional
MCF7 [9] = assay: Antiproliferative activity against human MCF7 cells after 72 hrs by resazurin dye based fluorescence assay; type: functional, cell-based; settings: MCF7, 72 h
MCF7 [10] = assay: Antitumor activity against human MCF7 cells implanted in ovariectomized nu/nu mouse assessed as tumor volume at 10 mg/kg, sc administered once daily for 22 days measured on day 12 during compound dosing (reference value: 869 +/- 173 mm3); type: functional
MCF7 [11] = assay: Antitumor activity against human MCF7 cells implanted in ovariectomized nu/nu mouse assessed as tumor growth inhibition at 10 mg/kg, sc administered once daily for 22 days measured post last dose relative to control; type: functional; settings: 528 h, read-out: TGI
HeLa [12] = assay: Prodrug conversion in human HeLa cells assessed as (E)-3-((3-(3-(N-phenylsulfamoyl)phenyl)acrylamidooxy)methyl)phenylboronic acid level after 6 days by UHPLC-MS/MS analysis; type: ADME, cell-based; settings: 144 h; procedure, shortened: as §1
HeLa [13] = assay: Prodrug conversion in human HeLa cells assessed as belinostat level after 4 days by UHPLC-MS/MS analysis; type: ADME, cell-based; settings: 96 h; procedure, shortened: as §1
HeLa [14] = assay: Prodrug conversion in human HeLa cells assessed as belinostat level after 6 days by UHPLC-MS/MS analysis; type: ADME, cell-based; settings: 144 h; procedure, shortened: as §1
HeLa [15] = assay: Prodrug conversion in human HeLa cells assessed as belinostat level after 5 days by UHPLC-MS/MS analysis; type: ADME, cell-based; settings: 120 h; procedure, shortened: as §1
MDA-MB-231 [16] = assay: Prodrug conversion in human MDA-MB-231 cells assessed as belinostat level after 2 days by UHPLC-MS/MS analysis; type: ADME, cell-based; settings: mda-mb-231, 48 h; procedure, shortened: as §1
HeLa [17] = assay: Prodrug conversion in human HeLa cells assessed as belinostat level after 2 days by UHPLC-MS/MS analysis; type: ADME, cell-based; settings: 48 h; procedure, shortened: as §1
MDA-MB-231 [18] = assay: Prodrug conversion in human MDA-MB-231 cells assessed as (E)-3-((3-(3-(N-phenylsulfamoyl)phenyl)acrylamidooxy)methyl)phenylboronic acid level after 6 days by UHPLC-MS/MS analysis; type: ADME, cell-based; settings: mda-mb-231, 144 h; procedure, shortened: as §1
HeLa [19] = assay: Prodrug conversion in human HeLa cells assessed as belinostat level after 1 day by UHPLC-MS/MS analysis; type: ADME, cell-based; settings: 24 h; procedure, shortened: as §1
MDA-MB-231 [20] = assay: Prodrug conversion in human MDA-MB-231 cells assessed as (E)-3-((3-(3-(N-phenylsulfamoyl)phenyl)acrylamidooxy)methyl)phenylboronic acid level after 1 day by UHPLC-MS/MS analysis; type: ADME, cell-based; settings: mda-mb-231, 24 h; procedure, shortened: as §1
MDA-MB-231 [21] = assay: Prodrug conversion in human MDA-MB-231 cells assessed as belinostat level after 5 days by UHPLC-MS/MS analysis; type: ADME, cell-based; settings: mda-mb-231, 120 h; procedure, shortened: as §1
MDA-MB-231 [22] = assay: Prodrug conversion in human MDA-MB-231 cells assessed as (E)-3-((3-(3-(N-phenylsulfamoyl)phenyl)acrylamidooxy)methyl)phenylboronic acid level after 3 days by UHPLC-MS/MS analysis; type: ADME, cell-based; settings: mda-mb-231, 72 h; procedure, shortened: as §1
MDA-MB-231 [23] = assay: Prodrug conversion in human MDA-MB-231 cells assessed as belinostat level after 1 day by UHPLC-MS/MS analysis; type: ADME, cell-based; settings: mda-mb-231, 24 h; procedure, shortened: as §1
MDA-MB-231 [24] = assay: Prodrug conversion in human MDA-MB-231 cells assessed as (E)-3-((3-(3-(N-phenylsulfamoyl)phenyl)acrylamidooxy)methyl)phenylboronic acid level after 5 days by UHPLC-MS/MS analysis; type: ADME, cell-based; settings: mda-mb-231, 120 h; procedure, shortened: as §1
HeLa [25] = assay: Prodrug conversion in human HeLa cells assessed as (E)-3-((3-(3-(N-phenylsulfamoyl)phenyl)acrylamidooxy)methyl)phenylboronic acid level after 1 day by UHPLC-MS/MS analysis; type: ADME, cell-based; settings: 24 h; procedure, shortened: as §1
HeLa [26] = assay: Prodrug conversion in human HeLa cells assessed as belinostat level after 3 days by UHPLC-MS/MS analysis; type: ADME, cell-based; settings: 72 h; procedure, shortened: as §1
MDA-MB-231 [27] = assay: Prodrug conversion in human MDA-MB-231 cells assessed as belinostat level after 6 days by UHPLC-MS/MS analysis; type: ADME, cell-based; settings: mda-mb-231, 144 h; procedure, shortened: as §1
HeLa [28] = assay: Prodrug conversion in human HeLa cells assessed as (E)-3-((3-(3-(N-phenylsulfamoyl)phenyl)acrylamidooxy)methyl)phenylboronic acid level after 4 days by UHPLC-MS/MS analysis; type: ADME, cell-based; settings: 96 h; procedure, shortened: as §1
MDA-MB-231 [29] = assay: Prodrug conversion in human MDA-MB-231 cells assessed as (E)-3-((3-(3-(N-phenylsulfamoyl)phenyl)acrylamidooxy)methyl)phenylboronic acid level after 4 days by UHPLC-MS/MS analysis; type: ADME, cell-based; settings: mda-mb-231, 96 h; procedure, shortened: as §1
HeLa [30] = assay: Prodrug conversion in human HeLa cells assessed as (E)-3-((3-(3-(N-phenylsulfamoyl)phenyl)acrylamidooxy)methyl)phenylboronic acid level after 5 days by UHPLC-MS/MS analysis; type: ADME, cell-based; settings: 120 h; procedure, shortened: as §1
HeLa [31] = assay: Prodrug conversion in human HeLa cells assessed as (E)-3-((3-(3-(N-phenylsulfamoyl)phenyl)acrylamidooxy)methyl)phenylboronic acid level after 2 days by UHPLC-MS/MS analysis; type: ADME, cell-based; settings: 48 h; procedure, shortened: as §1
MDA-MB-231 [32] = assay: Prodrug conversion in human MDA-MB-231 cells assessed as (E)-3-((3-(3-(N-phenylsulfamoyl)phenyl)acrylamidooxy)methyl)phenylboronic acid level after 2 days by UHPLC-MS/MS analysis; type: ADME, cell-based; settings: mda-mb-231, 48 h; procedure, shortened: as §1
MDA-MB-231 [33] = assay: Prodrug conversion in human MDA-MB-231 cells assessed as belinostat level after 3 days by UHPLC-MS/MS analysis; type: ADME, cell-based; settings: mda-mb-231, 72 h; procedure, shortened: as §1
MDA-MB-231 [34] = assay: Prodrug conversion in human MDA-MB-231 cells assessed as belinostat level after 4 days by UHPLC-MS/MS analysis; type: ADME, cell-based; settings: mda-mb-231, 96 h; procedure, shortened: as §1
HeLa [35] = assay: Prodrug conversion in human HeLa cells assessed as (E)-3-((3-(3-(N-phenylsulfamoyl)phenyl)acrylamidooxy)methyl)phenylboronic acid level after 3 days by UHPLC-MS/MS analysis; type: ADME, cell-based; settings: 72 h; procedure, shortened: as §1

## O=C(/C=C/c1cccc(S(=O)(=O)Nc2ccccc2)c1)NOCc1cccc(B(O)O)c1
A549
  IC50: 6580 nM
MDA-MB-231 [1]
  IC50: 2200 nM
HeLa [2]
  IC50: 12900 nM

## O=C(/C=C/c1cccc(S(=O)(=O)Nc2ccccc2)c1)NOCc1ccc(B(O)O)cc1
[3]
  Drug metabolism: Metabolite_Detected
[4]
  Drug metabolism: Metabolite_Detected

## O=C(/C=C/c1cccc(S(=O)(=O)Nc2ccccc2)c1)NO [BELINOSTAT]
MCF7 [5]
  Activity: 167 mg
MCF7 [6]
  Activity: 194 mm3
A549
  IC50: 77 nM
MDA-MB-231 [1]
  IC50: 62 nM
Mus musculus
  Activity: Non-Toxic
[7]
  concentration at 528 h: 23.4 ng/g
MCF-10A
  Activity: Non-Toxic
MCF7 [8]
  T/C: 22.3%
MCF7 [9]
  IC50: 96 nM
HeLa [2]
  IC50: 87 nM
MCF7 [10]
  Activity: 167 mm3
MCF7 [11]
  inhibition in vivo at 10 mg/kg: 77.7%

## CC1(C)OB(c2cccc(CONC(=O)/C=C/c3cccc(S(=O)(=O)Nc4ccccc4)c3)c2)OC1(C)C
HeLa [12]
  Drug metabolism: 66.6 ng/mL
HeLa [13]
  Drug metabolism: Metabolite_Notdetected
HeLa [14]
  Drug metabolism: Metabolite_Notdetected
A549
  IC50: 3600 nM
MDA-MB-231 [1]
  IC50: 2030 nM
HeLa [15]
  Drug metabolism: Metabolite_Notdetected
MDA-MB-231 [16]
  Drug metabolism: Metabolite_Notdetected
HeLa [17]
  Drug metabolism: Metabolite_Notdetected
MDA-MB-231 [18]
  Drug metabolism: 155.8 ng/mL
HeLa [19]
  Drug metabolism: Metabolite_Notdetected
MDA-MB-231 [20]
  Drug metabolism: 359.1 ng/mL
MDA-MB-231 [21]
  Drug metabolism: Metabolite_Notdetected
MDA-MB-231 [22]
  Drug metabolism: 199 ng/mL
MDA-MB-231 [23]
  Drug metabolism: Metabolite_Notdetected
MDA-MB-231 [24]
  Drug metabolism: 168.5 ng/mL
HeLa [25]
  Drug metabolism: 303.2 ng/mL
HeLa [2]
  IC50: 8320 nM
HeLa [26]
  Drug metabolism: Metabolite_Notdetected
MDA-MB-231 [27]
  Drug metabolism: Metabolite_Notdetected
HeLa [28]
  Drug metabolism: 134.7 ng/mL
MDA-MB-231 [29]
  Drug metabolism: 198.8 ng/mL
HeLa [30]
  Drug metabolism: 97.2 ng/mL
HeLa [31]
  Drug metabolism: 188.6 ng/mL
MDA-MB-231 [32]
  Drug metabolism: 262.9 ng/mL
MDA-MB-231 [33]
  Drug metabolism: Metabolite_Notdetected
MDA-MB-231 [34]
  Drug metabolism: Metabolite_Notdetected
HeLa [35]
  Drug metabolism: 147.9 ng/mL
